ChEMBL document CHEMBL1275441, “Effect of impaired renal function on the pharmacokinetics of tomopenem (RO4908463/CS-023), a novel carbapenem” (Antimicrob Agents Chemother, 2008)

What was measured:
Assay type in all cases: ADME, organism-based
[1] = AUC (infinity) in human with creatinine clearance of => 80 ml/min at 1500 mg, iv administered as single dose measured after 60 mins; parameters: dose 1500 mg, time infinity, route intravenous; details: plasma
Summary of the method: (§1)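 Single 1,500 mg i.v. infusion over 60 min, eight subjects per renal-function group (creatinine clearance by Cockcroft-Gault at screening). Blood was sampled predose and at 1–48 h, and the plasma was stabilized 1:1 with 0.5 M MOPS pH 6.0, kept from light and frozen at −70°C. Parent and metabolite were measured by a validated bioanalytical method. Noncompartmental analysis: t1/2 = ln2/λz from ≥3 terminal points, Cmax/Tmax from raw data, ratio = AUC∞ metabolite/parent.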

[2] = Volume of distribution in healthy human at 700 mg, iv administered as single dose; details: in vivo
[3] = tested on: Homo sapiens; assay: Drug metabolism in human with creatinine clearance of =< 30 ml/min assessed as RO4957463 AUC (infinity) at 1500 mg, iv administered as single dose measured after 60 mins; parameters: dose 1500 mg, time infinity, route intravenous; details: in vivo, 1 h; summary of the method: as §1
[4] = Cmax in human with creatinine clearance of =< 30 ml/min at 1500 mg, iv administered as single dose measured after 60 mins; parameters: dose 1500 mg, route intravenous; details: in vivo; summary of the method: as §1
[5] = AUC (infinity) in human with creatinine clearance of 30-49 ml/min at 1500 mg, iv administered as single dose measured after 60 mins; parameters: dose 1500 mg, route intravenous, time infinity; details: plasma; summary of the method: as §1
[6] = tested on: Homo sapiens; assay: Drug metabolism in human with creatinine clearance of 50-79 ml/min assessed as RO4957463 AUC (infinity) at 1500 mg, iv administered as single dose measured after 60 mins; parameters: dose 1500 mg, time infinity, route intravenous; details: in vivo, 1 h; summary of the method: as §1
[7] = Apparent half-life in human with creatinine clearance of 50-79 ml/min at 1500 mg, iv administered as single dose; details: in vivo; summary of the method: as §1
[8] = Cmax in human with creatinine clearance of 50-79 ml/min at 1500 mg, iv administered as single dose measured after 60 mins; parameters: dose 1500 mg, route intravenous; details: in vivo; summary of the method: as §1
[9] = AUC (infinity) in human with creatinine clearance of 50-79 ml/min at 1500 mg, iv administered as single dose measured after 60 mins; parameters: dose 1500 mg, route intravenous, time infinity; details: plasma; summary of the method: as §1
[10] = tested on: Homo sapiens; assay: Drug excretion in human with creatinine clearance of 50-79 ml/min at 1500 mg, iv administered as single dose after 24 hrs; details: in vivo
Summary of the method: (§2)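 After a single 1,500 mg i.v. infusion over 60 min, urine was collected 0–6, 6–12 and 12–24 h post-dose, with volume and pH recorded. Aliquots were mixed 1:1 with 0.5 M MOPS, protected from light and frozen at −70°C. Parent and metabolite were assayed by a validated method. CLR = Ae24/plasma AUC24. n = 8 per group, mean ± SD.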

[11] = tested on: Homo sapiens; assay: Drug metabolism in human with creatinine clearance of => 80 ml/min assessed as RO4957463 AUC (infinity) at 1500 mg, iv administered as single dose measured after 60 mins; parameters: dose 1500 mg, route intravenous, time infinity; details: in vivo, 1 h; summary of the method: as §1
[12] = Volume of distribution at steady state in human with creatinine clearance of => 80 ml/min at 1500 mg, iv administered as single dose measured after 60 mins; details: in vivo, read-out: Vdss
Summary of the method: (§3)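 Eight subjects per CL_CR group (Cockcroft-Gault) received 1,500 mg i.v. over 60 min. Plasma was sampled predose and from 1 to 48 h, mixed with equal-volume 0.5 M MOPS pH 6.0, frozen at −70°C light-protected, and assayed by a validated method. Parameters were derived noncompartmentally from actual times, with T_max taken from raw data as a median and CL/V_ss as means ± SD.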

[13] = tested on: Homo sapiens; assay: Drug metabolism in human with creatinine clearance of => 80 ml/min assessed as RO4957463 Tmax at 1500 mg, iv administered as single dose; details: in vivo; summary of the method: as §1
[14] = Apparent half-life in human with creatinine clearance of 30-49 ml/min at 1500 mg, iv administered as single dose; details: in vivo; summary of the method: as §1
[15] = Volume of distribution at steady state in human with creatinine clearance of 30-49 ml/min at 1500 mg, iv administered as single dose measured after 60 mins; details: in vivo, read-out: Vdss; summary of the method: as §3
[16] = Tmax in human with creatinine clearance of 50-79 ml/min at 1500 mg, iv administered as single dose; details: in vivo; summary of the method: as §3
[17] = tested on: Homo sapiens; assay: Drug metabolism in human with creatinine clearance of => 80 ml/min assessed as RO4957463 Cmax at 1500 mg, iv administered as single dose measured after 60 mins; parameters: dose 1500 mg, route intravenous; details: in vivo, 1 h; summary of the method: as §1
[18] = Apparent half-life in human with creatinine clearance of =< 30 ml/min at 1500 mg, iv administered as single dose; details: in vivo; summary of the method: as §1
[19] = tested on: Homo sapiens; assay: Drug excretion in human with creatinine clearance of 30-49 ml/min at 1500 mg, iv administered as single dose after 24 hrs; details: in vivo; summary of the method: as §2
[20] = tested on: Homo sapiens; assay: Drug metabolism in human with creatinine clearance of =< 30 ml/min assessed as RO4957463 Cmax at 1500 mg, iv administered as single dose measured after 60 mins; parameters: dose 1500 mg, route intravenous; details: in vivo, 1 h; summary of the method: as §1
[21] = Tmax in human with creatinine clearance of => 80 ml/min at 1500 mg, iv administered as single dose; details: in vivo; summary of the method: as §3
[22] = tested on: Homo sapiens; assay: Drug metabolism in human with creatinine clearance of 30-49 ml/min assessed as RO4957463 AUC (infinity) at 1500 mg, iv administered as single dose measured after 60 mins; parameters: dose 1500 mg, route intravenous, time infinity; details: in vivo, 1 h; summary of the method: as §1
[23] = tested on: Homo sapiens; assay: Drug excretion in human with creatinine clearance of =< 30 ml/min at 1500 mg, iv administered as single dose after 24 hrs; details: in vivo; summary of the method: as §2
[24] = tested on: Homo sapiens; assay: Drug metabolism in human with creatinine clearance of =< 30 ml/min assessed as RO4957463 apparent half life at 1500 mg, iv administered as single dose; details: in vivo; summary of the method: as §1
[25] = Dose normalized excretion in human with creatinine clearance of =< 30 ml/min at 1500 mg, iv administered as single dose after 24 hrs; details: in vivo, read-out: Activity; summary of the method: as §2
[26] = Total clearance in human with creatinine clearance of =< 30 ml/min at 1500 mg, iv administered as single dose after 60 mins after 60 mins; details: in vivo; summary of the method: as §3
[27] = Volume of distribution at steady state in human with creatinine clearance of =< 30 ml/min at 1500 mg, iv administered as single dose measured after 60 mins; details: in vivo, read-out: Vdss; summary of the method: as §3
[28] = tested on: Homo sapiens; assay: Drug metabolism in human with creatinine clearance of 30-49 ml/min assessed as RO4957463 Tmax at 1500 mg, iv administered as single dose; details: in vivo; summary of the method: as §1
[29] = tested on: Homo sapiens; assay: Ratio of RO4957463 AUC (infinity) to compound AUC (infinity)) in human with creatinine clearance of =< 30 ml/min at 1500 mg, iv administered as single dose measured after 60 mins; details: in vivo, 1 h; summary of the method: as §1
[30] = tested on: Homo sapiens; assay: Drug excretion in human with creatinine clearance of => 80 ml/min at 1500 mg, iv administered as single dose after 24 hrs; details: in vivo; summary of the method: as §2
[31] = Dose normalized excretion in human with creatinine clearance of 30-49 ml/min at 1500 mg, iv administered as single dose after 24 hrs; details: in vivo, read-out: Activity; summary of the method: as §2
[32] = tested on: Homo sapiens; assay: Ratio of RO4957463 AUC (infinity) to compound AUC (infinity) in human with creatinine clearance of 30-49 ml/min at 1500 mg, iv administered as single dose measured after 60 mins; details: in vivo, 1 h; summary of the method: as §1
[33] = Dose normalized excretion in human with creatinine clearance of => 80 ml/min at 1500 mg, iv administered as single dose after 24 hrs; details: in vivo, read-out: Activity; summary of the method: as §2

- AUC(0-inf) [1]: 191 µg·h/mL
- Vd [2]: 17 L
- AUC [3]: 490 µg·h/mL
- Cmax [4]: 116 µg/mL
- AUC(0-inf) [5]: 517 µg·h/mL
- AUC [6]: 37.3 µg·h/mL
- half-life [7]: 3 h
- Cmax [8]: 106 µg/mL
- AUC(0-inf) [9]: 304 µg·h/mL
- Activity [10]: 1090 mg
- AUC [11]: 18.5 µg·h/mL
- Vd [12]: 18.8 L
- Tmax [13]: 1.01 h
- half-life [14]: 4.59 h
- Vd [15]: 17.2 L
- Tmax [16]: 1 h
- Cmax [17]: 3.51 µg/mL
- half-life [18]: 7.94 h
- Activity [19]: 939 mg
- Cmax [20]: 9.63 µg/mL
- Tmax [21]: 1 h
- AUC [22]: 115 µg·h/mL
- Activity [23]: 618 mg
- t1/2 [24]: 25.3 h
- dose excreted at 24 h [25]: 41.2%
- clearance [26]: 25.3 mL/min
- Vd [27]: 16.4 L
- Tmax [28]: 5 h
- Ratio [29]: 0.49
- Activity [30]: 862 mg
- dose excreted at 24 h [31]: 62.6%
- Ratio [32]: 0.21
- dose excreted at 24 h [33]: 57.4%
Structure (SMILES): C[C@@H](O)[C@H]1C(=O)N2C(C(=O)O)=C(S[C@H]3C[C@@H](C(=O)N4CC[C@H](NC(=O)CNC(=N)N)C4)N(C)C3)[C@H](C)[C@H]12 [TOMOPENEM]
